{
  "source": "ChEMBL document CHEMBL1155880",
  "about": "“Slow self-activation enhances the potency of viridin prodrugs” (J Med Chem, 2008)",
  "key": {"A549 [1]": {"system": "A549", "assay": "Antiproliferative activity against human A549 cells after 48 hrs by SRB method", "assay_type": "functional, cell-based", "settings": "A549, 48 h"}, "A549 [2]": {"system": "A549", "assay": "Cellular uptake in human A549 cells at 10 uM by FACS relative to initial rate", "assay_type": "ADME, cell-based", "settings": "a549, 10 µM", "summary_of_the_method": "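A549 cells incubated with 10 μM NBD-labelled compound for varying times, then detached with trypsin and analysed by FACS. Fluorescence over time is expressed as relative cellular fluorescence: the geometric mean of exposed cells divided by the geometric mean of unexposed cells.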"}, "[3]": {"assay": "Chemical stability assessed as half-times of wortmannin formation at pH 6.8 in phosphate buffer saline", "assay_type": "physicochemical", "summary_of_the_method": "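Compounds were incubated at 1.5 mM Wm equivalents in PBS, pH 6.8, 37°C. Wm (or NBD-Wm) formation was followed by reverse-phase C18 HPLC with methyl-4-hydroxybenzoate as internal standard. For NBD derivatives, 10% acetonitrile and 5% DMSO were added to keep the released product in solution. Half-lives of formation were derived from this.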"}},
  "data": [
    {"compound": "COC[C@H]1OC(=O)/C(=C\\N(C)c2ccncc2)C2=C(O)C(=O)C3=C([C@H](OC(=O)CCCCN(C)c4ccc([N+](=O)[O-])c5nonc45)C[C@]4(C)C(=O)CC[C@@H]34)[C@]21C", "values": [
      {"measurement": "IC50", "setting": "A549 [1]", "result": 9.99, "unit": "µM"},
      {"measurement": "Drug uptake", "setting": "A549 [2]", "result": 1.199},
      {"measurement": "Activity", "setting": "[3]", "result": 1.87, "unit": "h"}
    ]},
    {"compound": "COC[C@H]1OC(=O)/C(=C\\NCCCCC(=O)O)C2=C(O)C(=O)C3=C([C@H](OC(C)=O)C[C@]4(C)C(=O)CC[C@@H]34)[C@]21C", "values": [
      {"measurement": "IC50", "setting": "A549 [1]", "result": 27.9, "unit": "µM"},
      {"measurement": "Activity", "setting": "[3]", "result": "> 100", "unit": "h"}
    ]},
    {"compound": "COC[C@H]1OC(=O)c2coc3c2[C@@]1(C)C1=C(C3=O)[C@@H]2CCC(=O)[C@@]2(C)C[C@H]1OC(C)=O", "note": "[WORTMANNIN]", "values": [
      {"measurement": "IC50", "setting": "A549 [1]", "result": 11.4, "unit": "µM"}
    ]},
    {"compound": "COC[C@H]1OC(=O)/C(=C\\N2CCCC2C(=O)O)C2=C(O)C(=O)C3=C([C@H](OC(C)=O)C[C@]4(C)C(=O)CC[C@@H]34)[C@]21C", "note": "(stereo partly drawn)", "values": [
      {"measurement": "IC50", "setting": "A549 [1]", "result": 1.79, "unit": "µM"},
      {"measurement": "Activity", "setting": "[3]", "result": 9.9, "unit": "h"}
    ]},
    {"compound": "COC[C@H]1OC(=O)/C(=C\\N(C)CCCCCC(=O)O)C2=C(O)C(=O)C3=C([C@H](OC(C)=O)C[C@]4(C)C(=O)CC[C@@H]34)[C@]21C", "values": [
      {"measurement": "IC50", "setting": "A549 [1]", "result": 0.96, "unit": "µM"},
      {"measurement": "Activity", "setting": "[3]", "result": 8.7, "unit": "h"}
    ]},
    {"compound": "COC[C@H]1OC(=O)c2coc3c2[C@@]1(C)C1=C(C3=O)[C@@H]2CCC(=O)[C@@]2(C)C[C@H]1OC(=O)CCCCN(C)c1ccc([N+](=O)[O-])c2nonc12", "values": [
      {"measurement": "IC50", "setting": "A549 [1]", "result": 12.2, "unit": "µM"},
      {"measurement": "Drug uptake", "setting": "A549 [2]", "result": 1}
    ]},
    {"compound": "COC[C@H]1OC(=O)/C(=C\\N(C)c2ccncc2)C2=C(O)C(=O)C3=C([C@H](OC(C)=O)C[C@]4(C)C(=O)CC[C@@H]34)[C@]21C", "values": [
      {"measurement": "IC50", "setting": "A549 [1]", "result": 9.86, "unit": "µM"},
      {"measurement": "Drug uptake", "setting": "A549 [2]", "result": 1},
      {"measurement": "Activity", "setting": "[3]", "result": 2.3, "unit": "h"}
    ]},
    {"compound": "COC[C@H]1OC(=O)/C(=C\\NCCCCCC(=O)O)C2=C(O)C(=O)C3=C([C@H](OC(=O)CCCCN(C)c4ccc([N+](=O)[O-])c5nonc45)C[C@]4(C)C(=O)CC[C@@H]34)[C@]21C", "values": [
      {"measurement": "IC50", "setting": "A549 [1]", "result": 48.7, "unit": "µM"},
      {"measurement": "Drug uptake", "setting": "A549 [2]", "result": 0.0271},
      {"measurement": "Activity", "setting": "[3]", "result": "> 100", "unit": "h"}
    ]},
    {"compound": "COC[C@H]1OC(=O)/C(=C\\NCCCCC(NC(C)=O)C(=O)O)C2=C(O)C(=O)C3=C([C@H](OC(C)=O)C[C@]4(C)C(=O)CC[C@@H]34)[C@]21C", "note": "(stereo partly drawn)", "values": [
      {"measurement": "IC50", "setting": "A549 [1]", "result": 29.8, "unit": "µM"},
      {"measurement": "Activity", "setting": "[3]", "result": "> 100", "unit": "h"}
    ]},
    {"compound": "COC[C@H]1OC(=O)/C(=C\\N(C)CCCCCC(=O)O)C2=C(O)C(=O)C3=C([C@H](OC(=O)CCCCN(C)c4ccc([N+](=O)[O-])c5nonc45)C[C@]4(C)C(=O)CC[C@@H]34)[C@]21C", "values": [
      {"measurement": "IC50", "setting": "A549 [1]", "result": 3.85, "unit": "µM"},
      {"measurement": "Drug uptake", "setting": "A549 [2]", "result": 0.187},
      {"measurement": "Activity", "setting": "[3]", "result": 8, "unit": "h"}
    ]}
  ]
}
